The source of these data is PubChem BioAssay.

Assay [1] in a line: reducers of endogenous Her2 protein level, primary screen, SKBR3 breast tumor cells, AlphaScreen, ATP viability (AID 461).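 As to Her2 level: lower value means less Her2 protein in the cells.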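 As to viability: percent of carrier control wells set as 100% viability.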 As to conditions: 18-24 h, measured here: SKBR3 viability, ATP luminescence, at 10 µM. (In general: In Alpha technology, singlet oxygen from a donor bead excites a nearby acceptor bead.)
Assay [2] deals with Receptor tyrosine-protein kinase erbB-2 (Homo sapiens) (UniProt P04626). Described as above. As to conditions: 18-24 h, at 10 µM, stronger effect = lower value.
Chain of Receptor tyrosine-protein kinase erbB-2 (Homo sapiens) (P04626 whole entry, looked up): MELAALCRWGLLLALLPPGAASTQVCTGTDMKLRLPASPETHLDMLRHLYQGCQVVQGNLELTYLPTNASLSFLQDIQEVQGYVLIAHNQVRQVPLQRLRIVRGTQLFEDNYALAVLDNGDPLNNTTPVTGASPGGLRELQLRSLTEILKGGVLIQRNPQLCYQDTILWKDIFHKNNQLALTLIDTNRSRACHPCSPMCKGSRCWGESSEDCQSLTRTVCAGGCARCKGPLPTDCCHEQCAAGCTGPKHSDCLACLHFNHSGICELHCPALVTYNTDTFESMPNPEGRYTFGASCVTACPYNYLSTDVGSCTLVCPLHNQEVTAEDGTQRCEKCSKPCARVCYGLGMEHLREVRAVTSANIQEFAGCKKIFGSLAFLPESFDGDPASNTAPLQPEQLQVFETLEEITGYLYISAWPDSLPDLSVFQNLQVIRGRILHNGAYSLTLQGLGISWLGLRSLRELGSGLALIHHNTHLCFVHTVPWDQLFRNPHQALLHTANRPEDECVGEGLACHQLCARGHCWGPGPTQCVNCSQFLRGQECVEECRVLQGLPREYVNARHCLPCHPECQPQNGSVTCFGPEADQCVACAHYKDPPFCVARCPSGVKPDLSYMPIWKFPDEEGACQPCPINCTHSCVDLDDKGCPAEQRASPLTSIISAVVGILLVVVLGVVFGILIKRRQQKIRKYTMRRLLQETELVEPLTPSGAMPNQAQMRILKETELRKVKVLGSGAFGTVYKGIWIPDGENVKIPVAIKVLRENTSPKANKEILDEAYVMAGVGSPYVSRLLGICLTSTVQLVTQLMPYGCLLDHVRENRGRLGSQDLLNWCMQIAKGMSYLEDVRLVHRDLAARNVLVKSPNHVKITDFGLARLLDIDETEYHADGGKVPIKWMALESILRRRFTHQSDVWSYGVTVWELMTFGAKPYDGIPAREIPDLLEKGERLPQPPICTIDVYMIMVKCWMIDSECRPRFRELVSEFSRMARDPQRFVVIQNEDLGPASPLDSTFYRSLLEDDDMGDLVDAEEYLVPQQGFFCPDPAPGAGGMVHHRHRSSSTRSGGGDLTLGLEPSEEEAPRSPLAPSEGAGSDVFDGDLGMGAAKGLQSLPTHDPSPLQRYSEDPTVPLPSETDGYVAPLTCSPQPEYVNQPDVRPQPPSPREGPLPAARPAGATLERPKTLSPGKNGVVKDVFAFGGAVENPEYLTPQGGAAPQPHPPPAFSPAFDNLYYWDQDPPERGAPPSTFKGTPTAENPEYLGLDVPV
The nature of assay [3]: SK-BR-3 cell growth inhibitors, pilot screen, 24 h, human (AID 572;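 active = viability at or below 10% of carrier control in both of two separate runs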;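 also: compound exposure lasted between 18 and 24 h rather than exactly 24 h; 100% = carrier-treated control wells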). As to conditions: SK-BR-3 viability, CellTiter-Glo luminescence, at 10 µM, stronger effect = lower value.
Assay [4] can be described thus: HUVEC growth inhibition – cell-based, human, primary screen (AID 575;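 active = viability at or below 30% in both replicate assays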;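 also: 100% = median of untreated cell wells with 0.1% DMSO on each plate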). Particulars: HUVEC proliferation, CellTiter-Glo luminescence, 72 h; at 10 µM; stronger effect = lower value. In outline: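 Material: primary human umbilical vein endothelial cells / Schedule: 72 h exposure, 37 °C, 5% CO2, 30 min RT equilibration / Signal: ATP-based CellTiter-Glo luminescent read / Read-out basis: percent of median DMSO-control luminescence / Control set: 32 DMSO-only cell-control wells (high), 32 MePR drug-control wells (low) per plate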
(In ATP-based viability assays light output follows the ATP content of the culture.)

A short description of assay [5]: growth inhibitors of H69AR lung tumor, primary screen, human, duplicate replicates (AID 580;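 active = viability at or under a set limit in both replicates, limit being median viability minus 3 SD, cut at about 48% in these data, passing the limit was not always enough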;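 also: 100% = mean luminescence of untreated wells and 0% = no signal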). Particulars: H69AR lung tumor cells viability, ATP luminescence, 72 h; at 10 µM; stronger effect = lower value.
Assay [6] can be described thus: reversal of MRP1-mediated doxorubicin resistance, pilot screen, H69AR cells, doxorubicin co-treatment (AID 601;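 active = viability loss from added drug above about 55%, and viability with drug at most 40%, in both replicates, limit read from the data, passing the limit was not always enough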). As to conditions: CellTiter-Glo, 72 h, at 10 µM; for differential viability (reversal): stronger effect = higher value.
Assay [7] can be described thus: 384-well plate pilot, post-Golgi transport modulator project, inhibition of yeast transport mutant growth (AID 636; in the data active = inhibition above about 31%). As to conditions: absorbance 615 nm, about 18 h, stronger effect = higher value.
Assay [8] in a line: growth suppression of yeast trafficking mutant, preliminary HTS, modulators of trafficking downstream of Golgi apparatus project, 1536-format plate, OD 615 nm (AID 637; in the data active = inhibition above about 30%). As to conditions: yeast transport mutant growth, absorbance 615 nm, 18 h; stronger effect = higher value.
Setting [9] is: H69AR cells + 2 uM doxorubicin, measured here: viability with 2 uM doxorubicin, stronger effect = lower value.
Where [10] appears, read: H69AR cells, compound alone cytotoxicity.

The structures appear in SMILES notation. The source made the active and inactive calls.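 The calls were made as follows, unless noted: active = Her2 level under about 52% in both replicate screens, with viability over 70% of control (limit read from the data); inconclusive = Her2 under the limit in one screen only, or viability under 70%; inactive = Her2 level above the set limit.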

Usually viability stands for a read-out of living cells in per cent, often relative to untreated cells. The inhibition is the change of the read-out against control, counted positive when it falls. Take `Cn1c(SCC(=O)c2ccc(-c3ccccc3)cc2)nnc1-c1ccco1`: the viability in assay [1] is 120%; in assay [3] it was 120% (inactive); in assay [4] it was 93.7% (inactive); in assay [5], 88.1% (inactive); in assay [6] (setting [9]), 91.1%; in assay [6] (setting [10]), 88.1%. Further, the Her2 level in assay [2] was 93.5% (inactive). Further, in assay [6] (H69AR cells + 2 uM doxorubicin), the differential viability (reversal) was -2.98% (inactive). Moreover, the results for the inhibition in assay [7] and in assay [8] were -5.6% (inactive) and 9.68% (inactive), respectively.

Consider `CCOC(=O)N1CCC(NC(=O)C2CCCN2C(=O)OCc2ccccc2)CC1` (stereo not given), for which the viability was 93% in assay [1]; 93% (inactive) in assay [3]; 103% (inactive) in assay [4]; 90.7% (inactive) in assay [5]; 93% in assay [6] (setting [9]); 90.7% in assay [6] (setting [10]). Also, in assay [2], the Her2 level is 106% (inactive). Further, the differential viability (reversal) in assay [6] (H69AR cells + 2 uM doxorubicin) was -2.27% (inactive). The inhibition in assay [7] was 2.89% (inactive); in assay [8], -7.1% (inactive).

As to `COc1ccc(C(=O)N2CCN(C3CCCCC3)CC2)c(OC)c1`, the viability in assay [1] was 82.5%; in assay [3] it was 82.5% (inactive); in assay [4], 88.3% (inactive); in assay [5], 95.3% (inactive); in assay [6] (setting [9]), 94.9%; in assay [6] (setting [10]) it was 95.3%. The Her2 level in assay [2] is 104% (inactive). In addition, the differential viability (reversal) in assay [6] (H69AR cells + 2 uM doxorubicin) was 0.4% (inactive). Moreover, the results for the inhibition in assay [7] and in assay [8] were -2.53% (inactive) and 11.8% (inactive), respectively.

On to `Cc1occc1C(=O)Nc1cccc2ccccc12`, for which the viability is 86% in assay [1]; 86% (inactive) in assay [3]; 62.9% (inactive) in assay [4]; 73.2% (inactive) in assay [5]; 86.1% in assay [6] (setting [9]); 73.2% in assay [6] (setting [10]). Also, the Her2 level in assay [2] is 75.5% (inactive). In assay [6] (H69AR cells + 2 uM doxorubicin), the differential viability (reversal) is -12.8% (inactive). For the same molecule, the inhibition in assay [7] is -1.84% (inactive); in assay [8], 1.77% (inactive).

With `COc1ccccc1C1/C(=C(/O)c2ccccc2)C(=O)C(=O)N1CC(C)C` (stereo not given), the viability in assay [1] is 104%; in assay [3], 104% (inactive); in assay [4] it was 81.4% (inactive); in assay [5], 82.1% (inactive); in assay [6] (setting [9]) it was 84.4%; in assay [6] (setting [10]) it was 82.1%. In addition, the Her2 level in assay [2] was 89.5% (inactive). Also, the differential viability (reversal) in assay [6] (H69AR cells + 2 uM doxorubicin) is -2.33% (inactive). In addition, the results for the inhibition in assay [7] and in assay [8] were -2.47% (inactive) and 5.24% (inactive), respectively.

As to `COc1cccc(-n2nnc3c(=O)n(Cc4cccc(F)c4)cnc32)c1`, the viability is 96.5% in assay [1]; 96.5% (inactive) in assay [3]; 91.7% (inactive) in assay [4]; 99.9% (inactive) in assay [5]; 94.6% in assay [6] (setting [9]); 99.9% in assay [6] (setting [10]). The Her2 level in assay [2] was 104% (inactive). In assay [6] (H69AR cells + 2 uM doxorubicin), the differential viability (reversal) is 5.36% (inactive). Also, the inhibition is -2.7% (inactive) in assay [7] and 16.8% (inactive) in assay [8].

Take `CCCc1cc(C(=O)Nc2ccccc2C(=O)OC)no1`: the viability in assay [1] is 89.5%; in assay [3], 89.5% (inactive); in assay [4], 64.7% (inactive); in assay [5], 89.3% (inactive); in assay [6] (setting [9]), 82%; in assay [6] (setting [10]), 89.3%. In addition, the Her2 level in assay [2] was 109% (inactive). Further, the differential viability (reversal) in assay [6] (H69AR cells + 2 uM doxorubicin) was 7.36% (inactive). Moreover, the inhibition in assay [7] is 4.1% (inactive); in assay [8] it was 14.5% (inactive).

For `Cc1ccc(S(=O)(=O)N2CCN(C(=O)CN3CCOCC3)C2C(C)C)cc1` (stereo not given), the viability in assay [1] is 99.5%; in assay [3], 99.5% (inactive); in assay [4], 102% (inactive); in assay [5] it was 104% (inactive); in assay [6] (setting [9]), 94.5%; in assay [6] (setting [10]) it was 104%. In assay [2], the Her2 level was 102% (inactive). The differential viability (reversal) in assay [6] (H69AR cells + 2 uM doxorubicin) was 9.15% (inactive). The inhibition is -2.86% (inactive) in assay [7] and -2.54% (inactive) in assay [8].

On to `O=c1[nH]c(Nc2ccccc2)cc2ccccc12`, for which the viability in assay [1] was 94.5%; in assay [3] it was 94.5% (inactive); in assay [4], 82.2% (inactive); in assay [5], 101% (inactive); in assay [6] (setting [9]), 97.9%; in assay [6] (setting [10]), 101%. Moreover, the Her2 level in assay [2] was 92% (inactive). Moreover, the differential viability (reversal) in assay [6] (H69AR cells + 2 uM doxorubicin) was 3.34% (inactive). The values for the inhibition in assay [7] and in assay [8] were 2.5% (inactive) and 14.3% (inactive), respectively.

`O=C(Nc1ccc(SC(F)F)cc1)c1ccc2nccnc2c1`: the viability in assay [1] was 91.5%; in assay [3], 91.5% (inactive); in assay [4], 67% (inactive); in assay [5], 92.1% (inactive); in assay [6] (setting [9]), 89.4%; in assay [6] (setting [10]) it was 92.1%. In addition, the Her2 level in assay [2] is 77.5% (inactive). Moreover, the differential viability (reversal) in assay [6] (H69AR cells + 2 uM doxorubicin) was 2.67% (inactive). For the same molecule, the inhibition was -2.53% (inactive) in assay [7] and -2.54% (inactive) in assay [8].

Regarding `O=C(CN1CCN(C2CCCCC2)CC1)Nc1ccccc1-c1ccccc1`, the viability in assay [1] is 90.5%; in assay [3], 90.5% (inactive); in assay [4], 91.4% (inactive); in assay [5] it was 84.7% (inactive); in assay [6] (setting [9]), 76.7%; in assay [6] (setting [10]) it was 84.7%. Moreover, in assay [2], the Her2 level was 61% (inactive). The differential viability (reversal) in assay [6] (H69AR cells + 2 uM doxorubicin) is 7.96% (inactive). Moreover, the figures for the inhibition in assay [7] and in assay [8] were -3.24% (inactive) and 1.9% (inactive), respectively.

Consider `Cc1ccc2c(c1)sc1ncc(NC(=O)c3ccccc3)c(=O)n12`, for which the viability was 88.5% in assay [1]; 88.5% (inactive) in assay [3]; 114% (inactive) in assay [4]; 91.7% (inactive) in assay [5]; 88.3% in assay [6] (setting [9]); 91.7% in assay [6] (setting [10]). Besides, the Her2 level in assay [2] is 87% (inactive). Further, the differential viability (reversal) in assay [6] (H69AR cells + 2 uM doxorubicin) was 3.43% (inactive). For the same molecule, the values for the inhibition in assay [7] and in assay [8] were -0.67% (inactive) and 0.66% (inactive), respectively.

Consider `COc1cccc(OC)c1C(=O)N1CCOCC1`, for which the viability in assay [1] was 100%; in assay [3], 100% (inactive); in assay [4], 92.1% (inactive); in assay [5] it was 100% (inactive); in assay [6] (setting [9]) it was 85.1%; in assay [6] (setting [10]), 100%. For the same molecule, the Her2 level in assay [2] was 87.5% (inactive). In assay [6] (H69AR cells + 2 uM doxorubicin), the differential viability (reversal) was 15% (inactive). Moreover, the inhibition in assay [7] was -1.84% (inactive); in assay [8], -0.81% (inactive).

With `Cc1ccc(CCNC(=O)C2CCN(S(=O)(=O)c3cccc4nsnc34)CC2)cc1`, the viability in assay [1] was 93.5%; in assay [3], 93.5% (inactive); in assay [4] it was 107% (inactive); in assay [5], 95.6% (inactive); in assay [6] (setting [9]), 99.2%; in assay [6] (setting [10]), 95.6%. Also, in assay [2], the Her2 level is 108% (inactive). Besides, the differential viability (reversal) in assay [6] (H69AR cells + 2 uM doxorubicin) is -3.61% (inactive). For the same molecule, the inhibition in assay [7] was 2.13% (inactive); in assay [8], 0.33% (inactive).
